Measurements gathered from unrelated publications.
Each line is one published result; the experiments were not run side by side.
Target: Serine/threonine-protein kinase ULK2 (ULK2, Homo sapiens, UniProt Q8IYT8)
Residues used in one study (Q8IYT8 1-1036): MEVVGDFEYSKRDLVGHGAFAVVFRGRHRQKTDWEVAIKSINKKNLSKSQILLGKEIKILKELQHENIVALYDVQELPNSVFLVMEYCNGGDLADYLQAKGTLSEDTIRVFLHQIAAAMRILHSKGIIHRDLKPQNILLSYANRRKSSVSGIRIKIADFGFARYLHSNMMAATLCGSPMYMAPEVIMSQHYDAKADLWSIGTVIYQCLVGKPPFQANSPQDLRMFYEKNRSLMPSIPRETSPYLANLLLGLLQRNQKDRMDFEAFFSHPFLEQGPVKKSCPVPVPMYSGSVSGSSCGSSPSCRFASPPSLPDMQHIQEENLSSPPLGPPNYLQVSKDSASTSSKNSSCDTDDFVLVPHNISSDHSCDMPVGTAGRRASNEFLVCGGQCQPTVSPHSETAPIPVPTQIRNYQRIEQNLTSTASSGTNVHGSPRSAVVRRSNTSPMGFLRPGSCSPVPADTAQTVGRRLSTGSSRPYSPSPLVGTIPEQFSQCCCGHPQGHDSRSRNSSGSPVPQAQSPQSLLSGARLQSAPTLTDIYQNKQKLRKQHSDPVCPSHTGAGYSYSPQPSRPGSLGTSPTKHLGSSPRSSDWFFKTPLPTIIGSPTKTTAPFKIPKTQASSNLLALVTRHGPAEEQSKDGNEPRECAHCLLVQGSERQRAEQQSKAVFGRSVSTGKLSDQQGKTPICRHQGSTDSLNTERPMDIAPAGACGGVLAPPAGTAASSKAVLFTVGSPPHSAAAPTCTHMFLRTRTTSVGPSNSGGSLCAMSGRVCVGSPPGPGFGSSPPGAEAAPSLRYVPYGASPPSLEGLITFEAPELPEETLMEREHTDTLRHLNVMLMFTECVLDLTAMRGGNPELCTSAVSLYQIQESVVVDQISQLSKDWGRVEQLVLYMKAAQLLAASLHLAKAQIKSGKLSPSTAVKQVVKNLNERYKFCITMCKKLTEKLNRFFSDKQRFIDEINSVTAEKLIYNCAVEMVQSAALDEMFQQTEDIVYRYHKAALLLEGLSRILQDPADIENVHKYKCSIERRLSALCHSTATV

COc1ncc2cc3ccccc3nc2c1C#N — remaining binding (cell-free assay; competition with immobilised ligand; 5 µM): 100%
O=C(c1ccc(Nc2ncc(Cl)c(-c3ccc(Cl)s3)n2)cc1)N1CCC(N2CCCC2)CC1 — remaining binding (binding; competition with immobilised ligand; 1 µM): 31%
C[C@@H]1CN(c2ccc3ncc(-c4ccc5[nH]nc(C6CC6)c5c4)n3n2)C[C@H](C)O1 — remaining binding (binding; competition with immobilised ligand; 50 nM): 92%
CCS(=O)(=O)c1cc2cc(C[C@](O)(CC(C)(C)c3ccc(F)cc3C(N)=O)C(F)(F)F)[nH]c2cn1 — remaining binding (cell-free assay; competition with immobilised ligand; 1 µM): 100%
COc1cnc(Nc2cccc(S(N)(=O)=O)c2)nc1N1CCN(c2ccccc2)CC1 — remaining binding (binding; competition with immobilised ligand; 1 µM): 96%
F[C@@H]1CCN(c2nccc(-c3cnn4ncccc34)n2)C1 — remaining binding (binding; 1 µM): 100%
O=C(NCCCN1CCOCC1)c1ccc(Nc2ncc(Cl)c(-c3ccc(Cl)s3)n2)cc1 — remaining binding (binding; competition with immobilised ligand; 1 µM): 24%
C[C@@H](c1ccc(-n2cnc3c(N)ncnc32)cc1)N1CCc2nn(C)c(Cc3ccccc3)c2C1=O — remaining binding (binding; competition with immobilised ligand; 0.1 µM): 70%
CN(c1nccc(-c2cnn3ncccc23)n1)C1CC1 — remaining binding (binding; 1 µM): 100%
CSc1cccnc1N1CCN(Cc2nc3ccccc3[nH]2)CC1 — remaining binding (cell-free assay; competition with immobilised ligand; 1 µM): 94%
O=C(NCC1CCOCC1)c1n[nH]cc1NC(=O)c1c(F)cccc1F — remaining binding (binding; competition with immobilised ligand; 1 µM): 81%
CNCc1ccccc1-c1csc([C@H](C)Nc2nc(C)nc3cc(OC)c(OC)cc23)c1 — remaining binding (cell-free assay; competition with immobilised ligand; 1 µM): 100%
N[C@@H]1CCN(c2nccc(-c3cnn4ncccc34)n2)C1 — remaining binding (binding; 1 µM): 100%
O=C(NS(=O)(=O)c1ccc(NCC2CCOCC2)c([N+](=O)[O-])c1)c1ccc(N2CCN(Cc3ccc(C(F)(F)F)cc3-c3ccc(Cl)cc3)CC2)cc1Oc1cnc2[nH]ccc2c1 — remaining binding (cell-free assay; competition with immobilised ligand; 1 µM): 100%
c1cncc(-c2cccc(Nc3nccc(NC4CCCCC4)n3)c2)c1 — remaining binding (binding; competition with immobilised ligand; 10 µM): 80%
COc1cc(-c2cn(C3CCc4c(F)cccc4N(CC(F)(F)F)C3=O)nn2)ccc1-n1cnc(C)c1 (centres unmarked) — remaining binding (cell-free assay; competition with immobilised ligand; 1 µM): 100%
C[C@@H]1CCN(c2nccc(-c3cnn4ncccc34)n2)C1 — remaining binding (binding; 1 µM): 69%
